Experimental data from PMC3869895 (Investigational New Drugs, 2013).
Entries after “also recorded” stand apart in the source; their conditions may differ.

How the values were obtained:
[1] = cited from earlier work
advanced solid tumors = assay: Antitumor activity by RECIST 1.1; type: in vivo, human; details: with gemcitabine
Method in brief: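 Oral test compound once daily on days 1–3, 8–10, […] and 22–24 of 28-day cycles, fasting, with IV gemcitabine 1,000 mg/m2 on days 1, 8 and 15. Measurable disease required. Radiographic restaging every 2 cycles, scored by RECIST 1.1. Prolonged stable disease means stable disease for 4 or more months. Treatment continued until unacceptable toxicity, progression, withdrawal or study completion.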

xenograft models = details: intermittent and daily dosing in xenograft models; cited from earlier work
[2] = tested on: patients with advanced solid tumors; assay: Phase I 3+3 dose escalation: dose limiting toxicities and adverse events; type: in vivo, human
gamma secretase = details: cited from earlier work
[3] = Pharmacokinetic analysis of total and unbound RO4929097 in serial plasma; type: in vivo, human
[4] = stated as given in discussion; no reference given; cited from earlier work
[5] = in vitro; rather than overt cell death; no reference given; cited from earlier work
[6] = tested on: circulating angiogenesis factors; details: in vitro; cited from earlier work
[7] = dose level 3 (45 mg) + gemcitabine, CTCAE v4

CC(C)(C(=O)NCC(F)(F)C(F)(F)F)C(=O)N[C@@H]1C(=O)Nc2ccccc2-c2ccccc21 [RO4929097]
protein binding [1]: highly protein bound | stable disease > 4 months (prolonged stable disease), number of patients (advanced solid tumors; 18 patients enrolled): 3 patients | Best response (RECIST 1.1) (advanced solid tumors; one patient with nasopharyngeal carcinoma, 45 mg dose level): partial response | antitumor activity (xenograft models): demonstrates antitumor activity | DLT Event ([2]; dose level 2 (30 mg) + gemcitabine): Transaminitis | Grade of DLT event Transaminitis ([2]; dose level 2 (30 mg) + gemcitabine, CTCAE v4): 3 | DLT Event ([2]; dose level 3 (45 mg) + gemcitabine): Transaminitis; also recorded: Maculopapular rash | Grade of DLT event Maculopapular rash [2, 7]: 3 | Grade of DLT event Transaminitis [2, 7]: 3 | DLT Event ([2]; dose level 4 (90 mg) + gemcitabine): Transaminitis | Grade of DLT event Transaminitis ([2]; dose level 4 (90 mg) + gemcitabine, CTCAE v4): 3 | Grade of DLT event <75 % RO doses ([2]; dose level 4 (90 mg) + gemcitabine, secondary to prolonged neutropenia): 3 | maximum tolerated dose ([2]; in combination with gemcitabine, exceeded at this dose): < 90 mg | inhibition of gamma secretase (gamma secretase): potent inhibitor | autoinduction (Day 10: Day 1 total and free AUC 0-24) ([3]; dose levels 45 and 90 mg): presence of autoinduction | day 10: day 1 areas under the curve ([3]; with increasing dose levels): below 1 | half-life [4]: approximately 20 h | cell phenotype [5]: more flattened phenotype | expression of circulating angiogenesis factors [6]: reduce the expression
